Source: ChEMBL document CHEMBL3351945, “Effect of dehydroepiandrosterone derivatives on the activity of 5α-reductase isoenzymes and on cancer cell line PC-3” (Bioorg Med Chem, 2014)
Active and inactive are the calls of the source. No cut-off for these calls is given here.

Tests used:
[1] = Cytotoxicity against Swiss mouse primary peritoneal macrophages assessed as growth inhibition at 50 uM after 48 hrs by MTT assay; settings: for growth inhibition (GI): peritoneal macrophage cell, 48 h, 50 µM; for inhibition at 48 h, 50 µM: Swiss, primary peritoneal macrophages, read-out: GI
[2] = target: T1, 3-oxo-5-alpha-steroid 4-dehydrogenase 1 (Rattus norvegicus, UniProt P24008); experiment: Inhibition of rat liver 5alpha-reductase type 1 assessed as conversion of [3H]testosterone to dihydrotestosterone
T1 sequence (P24008 whole entry): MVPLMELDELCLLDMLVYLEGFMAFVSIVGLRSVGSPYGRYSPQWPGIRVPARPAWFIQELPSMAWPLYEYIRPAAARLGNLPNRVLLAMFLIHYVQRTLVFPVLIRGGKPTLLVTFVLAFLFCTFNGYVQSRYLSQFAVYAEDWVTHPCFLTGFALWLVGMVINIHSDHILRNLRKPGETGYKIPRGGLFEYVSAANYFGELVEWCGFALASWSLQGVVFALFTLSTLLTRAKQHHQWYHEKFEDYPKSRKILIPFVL
Procedure, shortened: (§1)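 Each reaction contained 1 mM DTT in 40 mM sodium phosphate, 2 nM [3H]T and 2 mM NADPH. Type 1 ran at pH 8.0 with 6.31 µM T added and 90 µg solubilized rat liver microsomal protein. Type 2 ran at pH 6.5 with 50 µg human prostate membrane protein. Inhibitors were tested at 1e-11–1e-3 M, in duplicate, 60 min at 37.5 °C. Reactions were stopped with dichloromethane, DHT separated by TLC and radioscanned, and IC50 taken from inhibition curves.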

PC-3 = experiment: (§2) Cytotoxicity against human PC3 cells assessed as growth inhibition at 50 uM after 48 hrs by SRB assay; format: functional
Procedure, shortened: (§3)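 PC-3 cells (NCI) were grown in RPMI-1640 with 10% FBS, 2 mM L-glutamine, antibiotics/amphotericin B and 1% nonessential amino acids at 37 °C in 5% CO2. Viability exceeded 95% (trypan blue). Cells were seeded at 5000–10000/well, given 24 h, then exposed 48 h to 50 µM compound. Cells were fixed in cold TCA, stained with 0.4% SRB and read at 515 nm after Tris solubilization. Inhibition = 100 − (sample/vehicle absorbance × 100).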

[3] = target: T2, 3-oxo-5-alpha-steroid 4-dehydrogenase 2 (Homo sapiens, UniProt P31213); experiment: Inhibition of human prostate 5alpha-reductase type 2 assessed as conversion of [3H]testosterone to dihydrotestosterone; design: species or system Prostate gland
T2 sequence (P31213 whole entry): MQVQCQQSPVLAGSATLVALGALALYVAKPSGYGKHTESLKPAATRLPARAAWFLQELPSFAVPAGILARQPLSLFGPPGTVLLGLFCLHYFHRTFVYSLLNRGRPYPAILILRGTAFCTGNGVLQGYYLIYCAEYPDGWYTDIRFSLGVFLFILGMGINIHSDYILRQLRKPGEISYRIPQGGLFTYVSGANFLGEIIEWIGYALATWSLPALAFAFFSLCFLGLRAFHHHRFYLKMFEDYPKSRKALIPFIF
Procedure, shortened: as §1

[4] = as §2; format: functional; settings: PC-3, 48 h, read-out: GI
Procedure, shortened: as §3

Compound: CC(C)(C)NC(=O)[C@H]1CC[C@H]2[C@@H]3CC[C@H]4NC(=O)C=C[C@]4(C)[C@H]3CC[C@]12C [FINASTERIDE]
- growth inhibition (GI) [1]: Non-toxic
- IC50 ([2]; read-out: IC50): 630 µM
- growth inhibition (GI) (PC-3): inactive

Compound: C[C@]12CC[C@H](OC(=O)C3CCCCCC3)CC1=CC[C@@H]1[C@@H]2CC[C@]2(C)C(Cl)=C(C=O)C[C@@H]12
- growth inhibition (GI) [1]: Non-toxic
- IC50 ([3]; read-out: IC50): 0.015 µM
- IC50 [2]: Not Active
- growth inhibition (GI) (PC-3): inactive

Compound: C[C@]12CC[C@H](OC(=O)c3ccc(Br)cc3)CC1=CC[C@@H]1[C@@H]2CC[C@]2(C)C(n3ccnc3)=C(C=O)C[C@@H]12
- inhibition at 48 h, 50 µM [1]: 40.3%
- IC50 [3]: Not Active
- IC50 ([2]; read-out: IC50): 94.5 µM
- inhibition of growth at 50 µM [4]: 100%

Compound: C[C@]12CC[C@H](OC(=O)c3ccc(Cl)cc3)CC1=CC[C@@H]1[C@@H]2CC[C@]2(C)C(n3ccnc3)=C(C=O)C[C@@H]12
- inhibition at 48 h, 50 µM [1]: 29.2%
- IC50 [3]: Not Active
- IC50 ([2]; read-out: IC50): 100 µM
- inhibition of growth at 50 µM [4]: 98.2%

Compound: C[C@]12CC[C@H](OC(=O)C3CCCCC3)CC1=CC[C@@H]1[C@@H]2CC[C@]2(C)C(Cl)=C(C=O)C[C@@H]12
- growth inhibition (GI) [1]: Non-toxic
- IC50 ([3]; read-out: IC50): 0.008 µM
- IC50 [2]: Not Active
- growth inhibition (GI) (PC-3): inactive

Compound: C[C@]12CC[C@H](OC(=O)C3CCCC3)CC1=CC[C@@H]1[C@@H]2CC[C@]2(C)C(Cl)=C(C=O)C[C@@H]12
- growth inhibition (GI) [1]: Non-toxic
- IC50 ([3]; read-out: IC50): 0.05 µM
- IC50 [2]: Not Active
- growth inhibition (GI) (PC-3): inactive

Compound: C[C@]12CC[C@H](OC(=O)c3ccc(I)cc3)CC1=CC[C@@H]1[C@@H]2CC[C@]2(C)C(n3ccnc3)=C(C=O)C[C@@H]12
- growth inhibition (GI) [1]: Non-toxic
- IC50 [3]: Not Active
- IC50 ([2]; read-out: IC50): 300 µM
- growth inhibition (GI) (PC-3): inactive

Compound: C[C@]12CC[C@H](OC(=O)c3ccc(F)cc3)CC1=CC[C@@H]1[C@@H]2CC[C@]2(C)C(n3ccnc3)=C(C=O)C[C@@H]12
- inhibition at 48 h, 50 µM [1]: 30.1%
- IC50 [3]: Not Active
- IC50 ([2]; read-out: IC50): 320 µM
- inhibition of growth at 50 µM [4]: 100%

Compound: C[C@]12CC[C@H](OC(=O)C3CCCCCC3)CC1=CC[C@@H]1[C@@H]2CC[C@]2(C)C(n3ccnc3)=C(C=O)C[C@@H]12
- growth inhibition (GI) [1]: Non-toxic
- IC50 [3]: Not Active
- IC50 ([2]; read-out: IC50): 320 µM
- growth inhibition (GI) (PC-3): inactive

Compound: C[C@]12CC[C@H](OC(=O)C3CCCCC3)CC1=CC[C@@H]1[C@@H]2CC[C@]2(C)C(n3ccnc3)=C(C=O)C[C@@H]12
- growth inhibition (GI) [1]: Non-toxic
- IC50 [3]: Not Active
- IC50 ([2]; read-out: IC50): 300 µM
- growth inhibition (GI) (PC-3): inactive

Compound: C[C@]12CC[C@H](OC(=O)C3CC3)CC1=CC[C@@H]1[C@@H]2CC[C@]2(C)C(n3ccnc3)=C(C=O)C[C@@H]12
- inhibition at 48 h, 50 µM [1]: 41.5%
- IC50 [3]: Not Active
- IC50 ([2]; read-out: IC50): 200 µM
- inhibition of growth at 50 µM [4]: 100%

Compound: CC(=O)O[C@H]1CC[C@@]2(C)C(=CC[C@@H]3[C@@H]2CC[C@]2(C)C(n4ccnc4)=C(C=O)C[C@@H]32)C1
- inhibition at 48 h, 50 µM [1]: 36.2%
- IC50 [3]: Not Active
- IC50 [2]: Not Active
- inhibition of growth at 50 µM [4]: 56.5%

Compound: C[C@]12CC[C@H](OC(=O)C3CC3)CC1=CC[C@@H]1[C@@H]2CC[C@]2(C)C(Cl)=C(C=O)C[C@@H]12
- growth inhibition (GI) [1]: Non-toxic
- IC50 ([3]; read-out: IC50): 0.0032 µM
- IC50 [2]: Not Active
- growth inhibition (GI) (PC-3): inactive

Compound: C[C@]12CC[C@H](OC(=O)C3CCCC3)CC1=CC[C@@H]1[C@@H]2CC[C@]2(C)C(n3ccnc3)=C(C=O)C[C@@H]12
- growth inhibition (GI) [1]: Non-toxic
- IC50 [3]: Not Active
- IC50 ([2]; read-out: IC50): 265 µM
- growth inhibition (GI) (PC-3): inactive

Compound: C[C@]12CC[C@H](OC(=O)C3CCC3)CC1=CC[C@@H]1[C@@H]2CC[C@]2(C)C(n3ccnc3)=C(C=O)C[C@@H]12
- growth inhibition (GI) [1]: Non-toxic
- IC50 [3]: Not Active
- IC50 ([2]; read-out: IC50): 250 µM
- growth inhibition (GI) (PC-3): inactive

Compound: CC(=O)O[C@H]1CC[C@@]2(C)C(=CC[C@@H]3[C@@H]2CC[C@]2(C)C(Cl)=C(C=O)C[C@@H]32)C1
- growth inhibition (GI) [1]: Non-toxic
- IC50 ([3]; read-out: IC50): 0.05 µM
- IC50 [2]: Not Active
- growth inhibition (GI) (PC-3): inactive

Compound: C[C@]12CC[C@H](OC(=O)C3CCC3)CC1=CC[C@@H]1[C@@H]2CC[C@]2(C)C(Cl)=C(C=O)C[C@@H]12
- growth inhibition (GI) [1]: Non-toxic
- IC50 ([3]; read-out: IC50): 0.013 µM
- IC50 [2]: Not Active
- growth inhibition (GI) (PC-3): inactive

Compound: CC(=O)N1CCN(c2ccc(OCC3COC(Cn4ccnc4)(c4ccc(Cl)cc4Cl)O3)cc2)CC1 (stereo not given) [KETOCONAZOLE]
- inhibition at 48 h, 50 µM [1]: 41.5%
- IC50 [3]: Not Active
- inhibition of growth at 50 µM [4]: 85.4%
